HKDC1 inh: HKDC1 hexokinase inhibitors, primary screen, biochemical, fluorescence, uHTS; actives 0.16% (n = 340,000); inhibition, % at 20 µM; AID 493160, 2011; recombinant HKDC1, G6PDH/diaphorase resazurin coupled fluorescence; Q2TB90;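 active = inhibition above about 35% when tested at 20 µM, limit read from the data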;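 note: plate controls were DMSO wells with enzyme for no effect and DMSO wells lacking enzyme for full effect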
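Test system: recombinant HKDC1 (HK5) hexokinase enzyme, produced in-house / Doses: 20 µM test compound, 1% DMSO / Timing: 90 min, room temperature / Detection: G6PDH/diaphorase-coupled fluorescence, 1 mM NADP, 100 µM resazurin, 525/613 nm / Control set: DMSO wells with and without enzyme mix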
PfGluPho inh: PfG6PD enzyme inhibitors, primary screen, biochemical, fluorescence intensity, uHTS; glucose-6-phosphate dehydrogenase-6-phosphogluconolactonase (Plasmodium falciparum 3D7); inhibition, % at 20 µM; actives 0.78% (n = 350,000); PfGluPho enzyme, NADPH resazurin-diaphorase fluorescence;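 active = inhibition reaching at least a set limit at 20 µM in the primary screen, cut at about 59% in these data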;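 note: 0% = DMSO wells with substrate and 100% = DMSO wells lacking glucose-6-phosphate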
APOBEC3G inh: APOBEC3G DNA deaminase inhibitors, primary screen, biochemical, fluorescence, single-stranded DNA substrate, uHTS | inhibition, % at 20 µM | DNA dC->dU-editing enzyme APOBEC-3G (Homo sapiens), Q9HC16 | actives 0.28% (n = 330,000) | recombinant A3G, ssDNA deamination FAM/TAMRA fluorescence | AID 493012, 2011;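 active = inhibition of at least 40% at 20 µM, with no more than 30% in the related APOBEC3A deaminase screen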;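 note: plate controls were DMSO wells with A3G for no effect and wells lacking A3G enzyme for full effect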
Target sequence (Q9HC16 whole entry, looked up): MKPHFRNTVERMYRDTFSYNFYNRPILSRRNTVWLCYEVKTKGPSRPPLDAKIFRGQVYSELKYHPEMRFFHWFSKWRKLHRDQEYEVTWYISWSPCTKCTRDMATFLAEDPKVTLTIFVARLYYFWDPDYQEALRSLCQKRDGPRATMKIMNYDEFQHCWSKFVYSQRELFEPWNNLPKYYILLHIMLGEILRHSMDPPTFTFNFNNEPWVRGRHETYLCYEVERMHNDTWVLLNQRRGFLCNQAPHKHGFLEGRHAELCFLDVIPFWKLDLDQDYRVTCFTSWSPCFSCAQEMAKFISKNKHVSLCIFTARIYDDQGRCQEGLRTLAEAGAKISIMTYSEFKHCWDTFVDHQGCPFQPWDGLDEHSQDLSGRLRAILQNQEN
iPSC survival up: enhancers of single-cell hiPSC survival, primary screen, ATPlite luminescence | 100% = ROCK inhibitor wells, 0% = DMSO | AID 602274, 2012 | actives 0.044% (n = 360,000) | survival enhancement, % at 20 µM; in the data active = survival enhancement above about 18%;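 note: cells exposed to compounds for 16 hours before the ATP read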
A3A deaminase: APOBEC3A ssDNA deaminase inhibitors, primary screen, selectivity assay for APOBEC3G inhibitor project, biochemical, FAM/TAMRA oligo cleavage fluorescence; actives 0.41% (n = 330,000); recombinant A3A, FAM/TAMRA ssDNA deamination fluorescence; AID 493011, 2011; inhibition, % at 20 µM;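 active = at least 40% inhibition at 20 µM here, with at most 30% in a related deaminase screen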;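 note: plate controls were A3A with DMSO for no effect and wells lacking A3A enzyme for full effect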
Target sequence (P31941 whole entry, looked up): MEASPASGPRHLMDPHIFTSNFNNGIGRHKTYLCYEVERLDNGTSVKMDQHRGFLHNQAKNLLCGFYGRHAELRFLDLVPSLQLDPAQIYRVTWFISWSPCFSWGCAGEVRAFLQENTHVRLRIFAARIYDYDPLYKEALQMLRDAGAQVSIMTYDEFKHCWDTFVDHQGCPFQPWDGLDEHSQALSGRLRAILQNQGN
APOBEC3A confirm: APOBEC3A deaminase inhibitors, retest, confirmation, selectivity assay for APOBEC3G inhibitor project, biochemical, single concentration, fluorescence readout; inhibition, % at 20 µM; recombinant A3A, ssDNA deaminase UDG fluorescence assay; actives 63% (n = 1,400); shares compounds with A3A deaminase;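 active = inhibition reaching a set limit, 80% of the first screen's cutoff, at 20 µM in any replicate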;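 note: plate controls were DMSO wells with A3A for no effect and wells lacking A3A enzyme for full effect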
UDG A3A counter: E. coli UDG inhibitors, confirmation, counter-screen for APOBEC3A inhibitor project, biochemical, single concentration, fluorescence, FAM/TAMRA oligo | shares compounds with A3A deaminase | UDG counterscreen, FAM/TAMRA uracil oligo fluorescence | inhibition, % at 20 µM | 1,000 tested, under 10 active | AID 504714, 2011; call rule not given here
* hit, by the source's call; / = no result given; + = active, no number. Rows were chosen to be rich in hits. Some 1.4% of all compounds tested hit in one or more screens of this group.

SMILES | HKDC1 inh | PfGluPho inh | APOBEC3G inh | iPSC survival up | A3A deaminase | APOBEC3A confirm | UDG A3A counter
CCC(C)N1C(=O)CN(C2CCCCCC2)C(=O)C1c1ccccc1F (stereo not drawn) | -2 | -4 | -13 | 0 | -1 | / | /
N#Cc1ccsc1NC(=O)C1CC(=O)N(Cc2ccccc2)C1 (stereo not drawn) | -5 | 15 | -9 | 0 | 4 | / | /
COc1ccc(C(=O)N2CCc3cc(OC)c(OC)cc3C2c2ccc(OC)c(OC)c2)cc1OC (stereo not drawn) | 0 | -4 | -9 | 0 | 59* | 6 | 6
COc1ccc(NC(=O)COc2ccc(/C=C/c3cccc[n+]3C)cc2OC)cc1 | -6 | -2 | 26 | -1 | 86* | 75* | -1
COc1cc(OC)cc(-c2nnc(SCC(=O)N(C(C)C)C(C)C)o2)c1 | -4 | 4 | -3 | -1 | 90* | 0 | 0
CC(C)(C)N(Cc1ccccc1)C(=O)CN1C(=O)c2ccccc2S1(=O)=O | -1 | -1 | 1 | -2 | 45* | 38* | 2
CNC(=O)CN(CCc1ccccc1)S(=O)(=O)c1ccc(OC)cc1 | -4 | 9 | 1 | 0 | 45* | 25 | /
CCN1CCN(S(=O)(=O)c2ccc(Cl)c(C(=O)Nc3ccccc3N3CCOCC3)c2)CC1 | 0 | -13 | 4 | 0 | 53* | 57* | -1
COc1ccc(NC(=O)/C(C#N)=C/c2ccc(Br)o2)cc1 | -11 | -3 | 27 | 1 | 67* | 58* | /
CC1=CC(C)(C)[N+](C)=CN1c1ccccc1 | -11 | 0 | 15 | -1 | 57* | 70* | 4
COc1ccccc1CNC(=O)CN1C(=O)NC2(CCCCCC2)C1=O | -5 | -8 | -2 | -3 | 3 | / | /
O=C(CC(O)c1ccncc1)c1ccccc1O (stereo not drawn) | 0 | -19 | / | -2 | / | / | /
CCOC(=O)CC(NS(=O)(=O)c1ccc2[nH]cc(C(=O)O)c(=O)c2c1)c1ccc(OCC)c(OC)c1 (stereo not drawn) | -4 | 3 | 14 | 0 | 47* | 33* | /
Cc1cccc(OCC(=O)Nc2ccc3oc(=O)ccc3c2)c1 | -6 | -2 | -2 | 0 | 3 | / | /
Cc1ccc(C(O)c2ncc(-c3ccc(Cl)cc3)[nH]2)cc1F (stereo not drawn) | / | / | / | 0 | / | / | /
CC[n+]1ccc(C)c2cc(P(=O)(c3ccccc3)c3ccccc3)ccc21 | -9 | 9 | 26 | -2 | 63* | + | 4
CC1CCN(C(=O)c2ncn(C)c2C(=O)N2CCC(C)CC2)CC1 | -5 | 5 | 20 | -1 | 55* | 69* | -2
C[C@@H](C(=O)NCCc1ccccc1)N1C(=O)N2CCc3c([nH]c4ccccc34)[C@@]2(C)C1=O | -1 | 10 | -9 | -3 | -5 | / | /
O=C(COC(=O)/C=C/c1ccco1)NCc1ccco1 | 0 | 12 | 26 | 0 | 49* | 36* | 1
COc1ccc2nc(Nc3nc4cc5c(cc4s3)OCO5)sc2c1 | -4 | 3 | 1 | -2 | 46* | 39* | 1
COc1ccc(NC(=O)COc2ccc(/C=C/c3cc[n+](C)cc3)cc2OC)cc1 | 0 | 13 | 7 | 1 | 52* | 76* | 3
CCOc1cc(C2C3=C(CC(C)(C)CC3=O)N(CCOC)C3=C2C(=O)CC(C)(C)C3)ccc1OC | -4 | -4 | 7 | 0 | 49* | 26 | /
O=C(Nc1ccc(N2CCOCC2)c(S(=O)(=O)Nc2ccc(Cl)cc2)c1)c1ccc(=O)[nH]n1 | 7 | 8 | 8 | -2 | 37 | / | /
CCC(=O)NC(Cc1ccccc1)c1nc2ccccc2[nH]1 (stereo not drawn) | -7 | 9 | -6 | 0 | -5 | / | /
CCN(CC)c1cc(C)c2ccccc2n1 | -11 | -12 | 16 | 2 | 57* | 7 | /
SMILES | HKDC1 inh | PfGluPho inh | APOBEC3G inh | iPSC survival up | A3A deaminase | APOBEC3A confirm | UDG A3A counter
CC(=O)Nc1ccc2c(COC(=O)CC3Sc4ccccc4NC3=O)cc(=O)oc2c1 (stereo not drawn) | 2 | -11 | 16 | 1 | 50* | 51* | 5
O=S(=O)(Nc1nc2ccccc2nc1NCc1ccco1)c1ccc(F)cc1 | 4 | -36 | 3 | 1 | -1 | / | /
CCCNC(=O)C1(C)CCN(C(=O)c2cccc(Cl)c2)C1 (stereo not drawn) | / | / | / | -3 | / | / | /
CCN1CCN(C(=O)c2cc(COc3ccc(C(C)=O)cc3OC)on2)CC1 | -1 | 2 | -7 | 0 | -5 | / | /
Cc1ccc(NC(=O)c2cc(-n3cnnc3)ccc2Cl)cc1 | 1 | -10 | -3 | -1 | -3 | / | /
COCCN(C(=O)COC(=O)COc1ccc(Cl)c(C)c1)c1c(N)n(Cc2ccccc2)c(=O)[nH]c1=O | -3 | 3 | -4 | 2 | 21 | / | /
Cc1ccc([C@H]2N[C@]3(CCCN(Cc4cccn4C)C3=O)[C@H]3C(=O)N(C)C(=O)[C@@H]23)cc1 | / | 2 | / | 2 | / | / | /
CC(=O)c1sc(NC(=O)CN2C(=O)C3CCCCC3C2=O)nc1-c1ccccc1 (stereo not drawn) | 2 | -18 | -4 | -2 | -4 | / | /
OC[C@@H]1CN(Cc2cccs2)C[C@H](n2cnc3c(NCc4ccncc4)ncnc32)O1 | / | / | / | 1 | / | / | /
O=C(OCC(=O)N1CCCC1)c1c(Cl)ccc(Cl)c1Cl | -7 | -13 | -6 | 0 | -2 | / | /
COC(=O)c1cn(CCOc2ccccc2)c2ccccc12 | 7 | 5 | -7 | 0 | -4 | / | /
CC(C)CN(C(=O)CCCc1nc2ccccc2c(=O)[nH]1)c1c(N)n(Cc2ccccc2)c(=O)[nH]c1=O | -3 | -5 | 4 | 0 | 42* | 2 | /
O=C(/C=C/c1ccccc1)c1cc(Br)ccc(=O)c1O | 16 | 49 | 17 | -3 | 41* | 40* | /
Cc1ccc(N2C(=O)C3C4C=CC(CC4)C3C2=O)cc1[N+](=O)[O-] (stereo not drawn) | -1 | -2 | -7 | 1 | -4 | / | /
c1ccc(C2=Nn3c(Cn4nnc5ccccc54)nnc3SC2)cc1 | -1 | 26 | 3 | 2 | 9 | / | /
CC1(OC(=O)CCc2ccccc2)C(=O)C=C2C=C(c3ccc(C#N)cc3)N(CCN3CCOCC3)C=C2C1=O (stereo not drawn) | 21 | 35 | -2 | 2 | -2 | / | /
CC1(C)CC(N2CCN(c3ccccc3)CC2)=CC(=[N+]2CCCC2)C1 | 6 | -2 | 18 | -1 | 44* | 66* | -5
COc1cc(NC(=O)CS(=O)(=O)c2ccccc2)cc(OC)c1OC | -5 | 3 | 0 | 2 | -7 | / | /

Screening data (PubChem BioAssay)
